This passage reports Relative Ki and Relative Kd results from ChEMBL document CHEMBL1134462, “Toward a rational design of peptide inhibitors of ribonucleotide reductase: structure-function and modeling studies” (J Med Chem, 2001).

Non-standard residues stand in square brackets, D forms with d. Residues, ends and D or L forms follow the SMILES beside them. aThr = C[C@H](O)[C@H](N)C(=O)O

The first assay is described as follows: Relative binding affinity evaluated against mouse Ribonucleotide Reductase (RR). In outline:
(§1)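 Competition of free ligand with column-bound FTLDADF (Sepharose mixed ~60:40 with underivatized Sepharose) for mouse R1. mR1 (4.4 μM) premixed with ligand (typically 100 μM) in 50 mM Tris pH 8.5, 10 mM DTT, 100 μM dTTP, held 30 min on spin column, then centrifuged. Eluted R1 measured by Bradford assay, duplicates; Kd derived from elution versus no-ligand control, expressed relative to AcFTLDADF standard.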
`CC(C)C[C@H](NC(=O)[C@@H](NC(=O)[C@@H](N)Cc1ccccc1)[C@H](C)O)C(=O)N[C@@H](CC(=O)O)C(=O)N[C@@H](C)C(=O)N[C@@H](CC(=O)O)C(=O)N[C@@H](Cc1ccccc1)C(=O)O` (H-F[aThr]LDADF-OH) returned a Relative Ki greater than 40.
On to `CC(=O)N[C@@H](Cc1ccccc1)C(=O)N[C@H](C(=O)N[C@@H](CC(C)C)C(=O)N[C@@H](CC(=O)O)C(=O)N[C@@H](C)C(=O)N[C@@H](CC(=O)O)C(=O)N[C@@H](Cc1ccccc1)C(=O)N[C@@H](C)C(=O)N[C@@H](C)C(=O)O)[C@H](C)O` (Ac-F[aThr]LDADFAA-OH), for which the Relative Ki was greater than 35.
Consider `CC(=O)N[C@@H](Cc1ccc(O)cc1)C(=O)N[C@H](C(=O)N[C@@H](CC(C)C)C(=O)N[C@@H](CC(=O)O)C(=O)N[C@@H](C)C(=O)N[C@@H](CC(=O)O)C(=O)N[C@@H](Cc1ccccc1)C(=O)O)[C@H](C)O`, for which the Relative Ki was determined as 15.
On the same count and under the same terms, under `CC(=O)N[C@@H](Cc1ccccc1)C(=O)N[C@H](C(=O)N[C@@H](CC(C)C)C(=O)N[C@@H](CC(=O)O)C(=O)N[C@@H](C)C(=O)N[C@@H](CC(=O)O)C(=O)N[C@@H](Cc1c[nH]cn1)C(=O)O)[C@H](C)O` stands greater than 20; under `CC(=O)N[C@@H](Cc1ccccc1)C(=O)N[C@H](C(=O)N[C@@H](CC(C)C)C(=O)N[C@@H](CC(=O)O)C(=O)N[C@@H](C)C(=O)N[C@@H](CC(=O)O)C(=O)N[C@@H](CC(C)C)C(=O)O)[C@H](C)O` (Ac-F[aThr]LDADL-OH), greater than 35.

Another assay in a line: Relative dissociation constant evaluated against mouse Ribonucleotide Reductase (RR). In outline: as §1
`CC(=O)N[C@@H](Cc1ccccc1)C(=O)N[C@H](C(=O)N[C@@H](CC(C)C)C(=O)N[C@@H](CC(=O)O)C(=O)N[C@@H](C)C(=O)N[C@@H](CC(=O)O)C(=O)N[C@@H](Cc1cccc(O)c1)C(=O)O)[C@H](C)O` came in with a Relative Kd of 6.3.
In turn, `CC(=O)N[C@@H](CC(C)C)C(=O)N[C@H](C(=O)N[C@@H](CC(C)C)C(=O)N[C@@H](CC(=O)O)C(=O)N[C@@H](C)C(=O)N[C@@H](CC(=O)O)C(=O)N[C@@H](Cc1ccccc1)C(=O)O)[C@H](C)O` (Ac-L[aThr]LDADF-OH) came in with a Relative Kd greater than 30.
Compound `CC(=O)N[C@@H](Cc1ccccc1)C(=O)N[C@H](C(=O)N[C@@H](CC(C)C)C(=O)N[C@@H](CC(=O)O)C(=O)N[C@@H](C)C(=O)N[C@@H](CC(=O)O)C(=O)N[C@@H](Cc1ccc(O)cc1)C(=O)O)[C@H](C)O` showed a Relative Kd of 24.
Same read-out and setting: as for `CC(=O)N[C@H](C(=O)N[C@H](C(=O)N[C@@H](CC(C)C)C(=O)N[C@@H](CC(=O)O)C(=O)N[C@@H](C)C(=O)N[C@@H](CC(=O)O)C(=O)N[C@@H](Cc1ccccc1)C(=O)O)[C@H](C)O)c1ccccc1`, the figure is 6.6; as for `CC(C)C[C@H](NC(=O)[C@@H](NC(=O)[C@H](Cc1ccccc1)NC=O)[C@H](C)O)C(=O)N[C@@H](CC(=O)O)C(=O)N[C@@H](C)C(=O)N[C@@H](CC(=O)O)C(=O)N[C@@H](Cc1ccccc1)C(=O)O`, 2.4.
For the compound `COc1ccc(C[C@H](NC(=O)[C@H](CC(=O)O)NC(=O)[C@H](C)NC(=O)[C@H](CC(=O)O)NC(=O)[C@H](CC(C)C)NC(=O)[C@@H](NC(=O)[C@H](Cc2ccccc2)NC(C)=O)[C@H](C)O)C(=O)O)cc1`, the Relative Kd stood at 16.
Same read-out and setting: under `CC(=O)N[C@@H](Cc1ccccc1)C(=O)N[C@H](C(=O)N[C@@H](CC(C)C)C(=O)N[C@@H](CC(=O)O)C(=O)N[C@@H](C)C(=O)N[C@@H](CC(=O)O)C(=O)N[C@@H](Cc1ccccc1Cl)C(=O)O)[C@H](C)O` stands 12.
`CC(C)C[C@H](NC(=O)[C@@H](NC(=O)[C@H](Cc1ccccc1)NC(=O)OCC1c2ccccc2-c2ccccc21)[C@H](C)O)C(=O)N[C@@H](CC(=O)O)C(=O)N[C@@H](C)C(=O)N[C@@H](CC(=O)O)C(=O)N[C@@H](Cc1ccccc1)C(=O)O` showed a Relative Kd of 1.4.
Compound `CC(C)C[C@H](NC(=O)[C@@H](NC(=O)[C@H](Cc1ccccc1)NC(=O)Cc1ccccc1)[C@H](C)O)C(=O)N[C@@H](CC(=O)O)C(=O)N[C@@H](C)C(=O)N[C@@H](CC(=O)O)C(=O)N[C@@H](Cc1ccccc1)C(=O)O` returned a Relative Kd of 0.8.
The same measure, in the same setting: under `CC(=O)N[C@H](C(=O)N[C@H](C(=O)N[C@@H](CC(C)C)C(=O)N[C@@H](CC(=O)O)C(=O)N[C@@H](C)C(=O)N[C@@H](CC(=O)O)C(=O)N[C@@H](Cc1ccccc1)C(=O)O)[C@H](C)O)C(C)C` stands greater than 30; under `CC(C)C[C@H](NC(=O)[C@@H](NC(=O)[C@H](Cc1ccccc1)NC(=O)c1ccccc1)[C@H](C)O)C(=O)N[C@@H](CC(=O)O)C(=O)N[C@@H](C)C(=O)N[C@@H](CC(=O)O)C(=O)N[C@@H](Cc1ccccc1)C(=O)O`, 1.9; under `CC(=O)N[C@@H](Cc1ccccc1)C(=O)N[C@H](C(=O)N[C@@H](CC(C)C)C(=O)N[C@@H](CC(=O)O)C(=O)N[C@@H](C)C(=O)N[C@@H](CC(=O)O)C(=O)N[C@H](Cc1ccccc1)C(=O)O)[C@H](C)O`, 8.6.
The same measure, in the same setting: under `COc1ccc(CC(=O)N[C@@H](Cc2ccccc2)C(=O)N[C@H](C(=O)N[C@@H](CC(C)C)C(=O)N[C@@H](CC(=O)O)C(=O)N[C@@H](C)C(=O)N[C@@H](CC(=O)O)C(=O)N[C@@H](Cc2ccccc2)C(=O)O)[C@H](C)O)cc1` stands 0.8; under `CC(=O)N[C@@H](Cc1ccccc1)C(=O)N[C@H](C(=O)N[C@@H](CC(C)C)C(=O)N[C@@H](CC(=O)O)C(=O)N[C@@H](C)C(=O)N[C@@H](CC(=O)O)C(=O)N[C@@H](Cc1ccc(N)cc1)C(=O)O)[C@H](C)O`, 23.
The same measure, in the same setting: under `CC(=O)N[C@@H](Cc1ccccc1)C(=O)N[C@H](C(=O)N[C@@H](CC(C)C)C(=O)N[C@@H](CC(=O)O)C(=O)N[C@@H](C)C(=O)N[C@@H](CC(=O)O)C(=O)N[C@@H](Cc1ccc([N+](=O)[O-])cc1)C(=O)O)[C@H](C)O` stands greater than 30.
`CC(=O)N[C@@H](Cc1ccccc1)C(=O)N[C@H](C(=O)N[C@@H](CC(C)C)C(=O)N[C@@H](CC(=O)O)C(=O)N[C@@H](C)C(=O)N[C@@H](CC(=O)O)C(=O)N[C@@H](CCC(N)=O)C(=O)O)[C@H](C)O` displayed a Relative Kd greater than 30.
For `CC(=O)N[C@@H](Cc1ccccc1)C(=O)N[C@H](C(=O)N[C@@H](CC(C)C)C(=O)N[C@@H](CC(=O)O)C(=O)N[C@@H](C)C(=O)N[C@@H](CC(=O)O)C(=O)N[C@@H](Cc1c[nH]c2ccccc12)C(=O)O)[C@H](C)O`, the Relative Kd came to 10.
On the same count and under the same terms, as for `CC(=O)N[C@@H](Cc1ccccc1)C(=O)N[C@H](C(=O)N[C@@H](CC(C)C)C(=O)N[C@@H](CC(=O)O)C(=O)N[C@@H](C)C(=O)N[C@@H](CC(=O)O)C(=O)N[C@H](C(=O)O)c1ccccc1)[C@H](C)O`, the figure is 24.
With `CC(=O)N[C@@H](C)C(=O)N[C@H](C(=O)N[C@@H](CC(C)C)C(=O)N[C@@H](CC(=O)O)C(=O)N[C@@H](C)C(=O)N[C@@H](CC(=O)O)C(=O)N[C@@H](Cc1ccccc1)C(=O)O)[C@H](C)O`, the Relative Kd is greater than 30.
As to `CC(=O)N[C@@H](Cc1ccccc1)C(=O)N[C@H](C(=O)N[C@@H](CC(C)C)C(=O)N[C@@H](CC(=O)O)C(=O)N[C@@H](C)C(=O)N[C@@H](CC(=O)O)C(=O)N[C@@H](Cc1c[nH]cn1)C(=O)O)[C@H](C)O`, the Relative Kd was 29.
The compound `CC(C)C[C@H](NC(=O)[C@@H](NC(=O)[C@H](Cc1ccccc1)NC(=O)Cc1ccc([N+](=O)[O-])cc1)[C@H](C)O)C(=O)N[C@@H](CC(=O)O)C(=O)N[C@@H](C)C(=O)N[C@@H](CC(=O)O)C(=O)N[C@@H](Cc1ccccc1)C(=O)O` returned a Relative Kd of 0.8.
Take `CCCC(=O)N[C@@H](Cc1ccccc1)C(=O)N[C@H](C(=O)N[C@@H](CC(C)C)C(=O)N[C@@H](CC(=O)O)C(=O)N[C@@H](C)C(=O)N[C@@H](CC(=O)O)C(=O)N[C@@H](Cc1ccccc1)C(=O)O)[C@H](C)O`: the Relative Kd was found to be 1.
The same measure, in the same setting: as for `CC(=O)N[C@@H](Cc1ccccc1)C(=O)N[C@H](C(=O)N[C@@H](CC(C)C)C(=O)N[C@@H](CC(=O)O)C(=O)N[C@@H](C)C(=O)N[C@@H](CC(=O)O)C(=O)N[C@@H](Cc1ccccc1F)C(=O)O)[C@H](C)O`, the figure is 2.
Same read-out and setting: as for `COc1cccc(C[C@H](NC(=O)[C@H](CC(=O)O)NC(=O)[C@H](C)NC(=O)[C@H](CC(=O)O)NC(=O)[C@H](CC(C)C)NC(=O)[C@@H](NC(=O)[C@H](Cc2ccccc2)NC(C)=O)[C@H](C)O)C(=O)O)c1`, the figure is 8.2; as for `COc1ccccc1C[C@H](NC(=O)[C@H](CC(=O)O)NC(=O)[C@H](C)NC(=O)[C@H](CC(=O)O)NC(=O)[C@H](CC(C)C)NC(=O)[C@@H](NC(=O)[C@H](Cc1ccccc1)NC(C)=O)[C@H](C)O)C(=O)O`, greater than 30.
Same read-out and setting: under `CC(=O)N[C@@H](Cc1ccccc1)C(=O)N[C@H](C(=O)N[C@@H](CC(C)C)C(=O)N[C@@H](CC(=O)O)C(=O)N[C@@H](C)C(=O)N[C@@H](CC(=O)O)C(=O)N[C@@H](Cc1ccc(C)cc1)C(=O)O)[C@H](C)O` stands 4.7; under `CC(C)C[C@H](NC(=O)[C@@H](NC(=O)[C@H](Cc1ccccc1)NC(=O)c1ccnc(-c2cc(C(=O)O)ccn2)c1)[C@H](C)O)C(=O)N[C@@H](CC(=O)O)C(=O)N[C@@H](C)C(=O)N[C@@H](CC(=O)O)C(=O)N[C@@H](Cc1ccccc1)C(=O)O`, 0.6; under `CC(=O)N[C@@H](Cc1ccccc1)C(=O)N[C@H](C(=O)N[C@@H](CC(C)C)C(=O)N[C@@H](CC(=O)O)C(=O)N[C@@H](C)C(=O)N[C@@H](CC(=O)O)C(=O)N[C@@H](Cc1ccccc1)C(N)=O)[C@H](C)O`, greater than 30.
With `CCC(=O)N[C@@H](Cc1ccccc1)C(=O)N[C@H](C(=O)N[C@@H](CC(C)C)C(=O)N[C@@H](CC(=O)O)C(=O)N[C@@H](C)C(=O)N[C@@H](CC(=O)O)C(=O)N[C@@H](Cc1ccccc1)C(=O)O)[C@H](C)O`, the Relative Kd stood at 6.3.
For the compound `CC(=O)N[C@@H](Cc1ccccc1)C(=O)N[C@H](C(=O)N[C@@H](CC(C)C)C(=O)N[C@@H](CC(=O)O)C(=O)N[C@@H](C)C(=O)N[C@@H](CC(=O)O)C(=O)N[C@@H](Cc1c(F)c(F)c(F)c(F)c1F)C(=O)O)[C@H](C)O`, the Relative Kd was determined as 16.
Same read-out and setting: as for `CC(=O)N[C@@H](Cc1ccccc1)C(=O)N[C@H](C(=O)N[C@@H](CC(C)C)C(=O)N[C@@H](CC(=O)O)C(=O)N[C@@H](C)C(=O)N[C@@H](CC(=O)O)C(=O)N[C@@H](Cc1ccccc1O)C(=O)O)[C@H](C)O`, the figure is 26.
